Test results taken from ChEMBL document CHEMBL3120160, “Nucleotide prodrugs of 2'-deoxy-2'-spirooxetane ribonucleosides as novel inhibitors of the HCV NS5B polymerase” (J Med Chem, 2014).

Legend:
Hepatitis C virus [1] = experiment: Antiviral activity against Hepatitis C virus genotype 1b in human Huh7-luc clone ET replicon cells assessed as inhibition of replicon replication after 3 days by luciferase assay; assay type: functional, organism-based, Hepacivirus hominis; details: Huh-7, 72 h
Summary of the method: (§1)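 Huh7 HCV replicon cells treated with compound for 3 days in 384-well format; antiviral EC50 and cytotoxic CC50 are each the mean of at least three repeats.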

[2] = Cytotoxicity against human HuH7 cells assessed as inhibition of cell proliferation after 3 days by BrdU incorporation assay; assay type: cell-based, Huh-7; summary of the method: as §1
[3] = Inhibition of wild type Hepatitis C virus truncated NS5B RNA dependent RNA polymerase lacking C-terminal 21 aminoacids using cIRES as template after 2 hrs by filter plate assay; set-up: species or system Hepacivirus hominis
Summary of the method: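 Wild-type HCV RdRp biochemical assay, tested with the nucleoside 5′-triphosphate (NTP) form; value reported as Ki, the average of two independent experiments.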

Liver [4] = experiment: Tmax in Sprague-Dawley rat liver assessed as triphosphate metabolite level at 50 mg/kg, po administered as single dose; assay type: ADME, organism-based; set-up: dose 50 mg/kg, route oral; details: in vivo
Hepatocyte [5] = experiment: Prodrug activation in human hepatocytes assessed as triphosphate metabolite formation at 10 uM after 8 hrs by LC-MS analysis; assay type: ADME, cell-based
Summary of the method: (§2)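 Prodrugs incubated at 10 μM with rat or human hepatocyte cultures; triphosphate metabolite quantified by LC–MS of cell lysates at 2 and 8 h.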

Liver [6] = experiment: Cmax in Sprague-Dawley rat liver assessed as triphosphate metabolite level at 50 mg/kg, po administered as single dose measured per gm of tissue; assay type: ADME, organism-based; set-up: dose 50 mg/kg, route oral; details: in vivo
Hepatocyte [7] = experiment: Prodrug activation in rat hepatocytes assessed as triphosphate metabolite formation at 10 uM after 8 hrs by LC-MS analysis; assay type: ADME, cell-based; summary of the method: as §2
Hepatocyte [8] = experiment: Prodrug activation in rat hepatocytes assessed as triphosphate metabolite formation at 10 uM after 2 hrs by LC-MS analysis; assay type: ADME, cell-based; summary of the method: as §2
Hepatocyte [9] = experiment: Prodrug activation in human hepatocytes assessed as triphosphate metabolite formation at 10 uM after 2 hrs by LC-MS analysis; assay type: ADME, cell-based; summary of the method: as §2
Hepatitis C virus [10] = experiment: Antiviral activity against Hepatitis C virus genotype 1b harboring NS5B polymerase S282T mutant gene in human Huh7-luc clone ET replicon cells assessed as inhibition of replicon replication after 3 days by luciferase assay; assay type: functional, organism-based, Hepacivirus hominis; details: Huh-7, 72 h
Summary of the method: (§3)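 Activity measured in a transient HCV replicon assay in which the NS5B polymerase carries the S282T substitution.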

Liver [11] = experiment: AUC (0 to infinity) in Sprague-Dawley rat liver assessed as triphosphate metabolite level at 50 mg/kg, po administered as single dose; assay type: ADME, organism-based; set-up: time infinity, dose 50 mg/kg, route oral; details: in vivo
Hepatitis C virus [12] = experiment: Ratio of EC50 for Hepatitis C virus genotype 1b harboring NS5B polymerase S282T mutant gene to EC50 for Hepatitis C virus genotype 1b harboring wild type NS5B polymerase in human Huh7-luc clone ET replicon cells by luciferase assay; assay type: functional, Hepacivirus hominis, Huh-7
Liver [13] = experiment: AUC (0 to last) in Sprague-Dawley rat liver assessed as triphosphate metabolite level at 50 mg/kg, po administered as single dose; assay type: ADME, organism-based; set-up: time 0 - last, dose 50 mg/kg, route oral; details: in vivo
Hepatitis C virus [14] = experiment: Ratio of EC90 for Hepatitis C virus harboring NS5B polymerase S282T mutant gene to EC90 for Hepatitis C virus harboring wild type NS5B polymerase; assay type: functional, Hepacivirus hominis
Hepatitis C virus [15] = experiment: Antiviral activity against Hepatitis C virus harboring NS5B polymerase S282T mutant gene; assay type: functional, Hepacivirus hominis; summary of the method: as §3

## C[C@@]1(F)[C@H](O)[C@@H](CO)O[C@H]1n1ccc(N)nc1=O
Hepatitis C virus [1]
  EC50: 1.9 µM
[2]
  CC50 at 72 h: > 98 µM

## O=c1ccn([C@@H]2O[C@H](CO)[C@@H](O)[C@]23CCO3)c(=O)[nH]1
Hepatitis C virus [1]
  EC50: > 98 µM
[3]
  Ki: 2.4 µM
[2]
  CC50 at 72 h: > 98 µM

## Nc1ccn([C@@H]2O[C@H](CO)[C@@H](O)[C@]23CCO3)c(=O)n1
Hepatitis C virus [1]
  EC50: 17.1 µM
[2]
  CC50 at 72 h: > 98 µM

## C[C@H](N[P@](=O)(OC[C@H]1O[C@@H](n2ccc(N)nc2=O)[C@@]2(CCO2)[C@@H]1O)Oc1ccccc1)C(=O)OCc1ccccc1
Hepatitis C virus [1]
  EC50: 35.8 µM
[2]
  CC50 at 72 h: > 98 µM

## C[C@H](N[P@@](=O)(OC[C@H]1O[C@@H](n2ccc(N)nc2=O)[C@@]2(CCO2)[C@@H]1O)Oc1ccccc1)C(=O)OCc1ccccc1
Hepatitis C virus [1]
  EC50: 41.5 µM
[2]
  CC50 at 72 h: > 98 µM

## C[C@H](N[P@](=O)(OC[C@H]1O[C@@H](n2ccc(=O)[nH]c2=O)[C@@]2(CCO2)[C@@H]1O)Oc1ccccc1)C(=O)OCc1ccccc1
Hepatitis C virus [1]
  EC50: 2.1 µM
[2]
  CC50 at 72 h: > 98 µM

## CCCCOC(=O)[C@H](C)N[P@](=O)(OC[C@H]1O[C@@H](n2ccc(=O)[nH]c2=O)[C@@]2(CCO2)[C@@H]1O)Oc1ccccc1
Hepatitis C virus [1]
  EC50: 2.2 µM
[2]
  CC50 at 72 h: > 98 µM

## C[C@H](N[P@@](=O)(OC[C@H]1O[C@@H](n2ccc(=O)[nH]c2=O)[C@@]2(CCO2)[C@@H]1O)Oc1cccc2ccccc12)C(=O)OCc1ccccc1
Hepatitis C virus [1]
  EC50: 2.3 µM
[2]
  CC50 at 72 h: > 98 µM

## C[C@H](N[P@](=O)(OC[C@H]1O[C@@H](n2ccc(=O)[nH]c2=O)[C@@]2(CCO2)[C@@H]1O)Oc1cccc2ccccc12)C(=O)OCc1ccccc1
Hepatitis C virus [1]
  EC50: 3.7 µM
[2]
  CC50 at 72 h: > 98 µM

## CCCCOC(=O)[C@H](C)NP(=O)(OC[C@H]1O[C@@H](n2ccc(=O)[nH]c2=O)[C@@]2(CCO2)[C@@H]1O)Oc1ccccc1 (some centres undefined)
Liver [4]
  Tmax: 6 h
Hepatitis C virus [1]
  EC50: 3.9 µM
Hepatocyte [5]
  Drug metabolism: 2730 ng/mL
Liver [6]
  Cmax: 894 ng/g
Hepatocyte [7]
  Drug metabolism: 75 ng/mL
Hepatocyte [8]
  Drug metabolism: 152 ng/mL
[2]
  CC50 at 72 h: > 98 µM
Hepatocyte [9]
  Drug metabolism: 351 ng/mL
Hepatitis C virus [10]
  EC50: 18.9 µM
Liver [11]
  AUC: 10480 ng·h/mL
Hepatitis C virus [12]
  Ratio EC50: 4.8
Liver [13]
  AUClast: 9871 ng·h/mL

## CC[C@H](N[P@](=O)(OC[C@H]1O[C@@H](n2ccc(=O)[nH]c2=O)[C@@]2(CCO2)[C@@H]1O)Oc1ccccc1)C(=O)OCc1ccccc1
Hepatitis C virus [1]
  EC50: 4.6 µM
[2]
  CC50 at 72 h: > 98 µM

## CC[C@H](N[P@@](=O)(OC[C@H]1O[C@@H](n2ccc(=O)[nH]c2=O)[C@@]2(CCO2)[C@@H]1O)Oc1ccccc1)C(=O)OCc1ccccc1
Hepatitis C virus [1]
  EC50: 4.9 µM
[2]
  CC50 at 72 h: > 98 µM

## C[C@H](N[P@@](=O)(OC[C@H]1O[C@@H](n2ccc(=O)[nH]c2=O)[C@@]2(CCO2)[C@@H]1O)Oc1ccccc1)C(=O)OCc1ccccc1
Hepatitis C virus [1]
  EC50: 5 µM
[2]
  CC50 at 72 h: > 98 µM

## CCCCOC(=O)[C@H](C)N[P@@](=O)(OC[C@H]1O[C@@H](n2ccc(=O)[nH]c2=O)[C@@]2(CCO2)[C@@H]1O)Oc1ccccc1
Hepatitis C virus [1]
  EC50: 5.3 µM
[2]
  CC50 at 72 h: > 98 µM

## [N-]=[N+]=N[C@]1(CO)O[C@@H](n2ccc(=O)[nH]c2=O)[C@@H](O)[C@H]1O
Hepatitis C virus [1]
  EC50: > 100 µM

## C[C@@]1(O)[C@H](O)[C@@H](CO)O[C@H]1n1ccc(N)nc1=O
Hepatitis C virus [1]
  EC50: 4.6 µM
[2]
  CC50 at 72 h: > 98 µM

## CC(C)OC(=O)[C@H](C)NP(=O)(OC[C@H]1O[C@@H](n2ccc(N)nc2=O)[C@@]2(CCO2)[C@@H]1O)Oc1ccccc1 (mixture of isomers)
Hepatitis C virus [1]
  EC50: 0.74 µM
[2]
  CC50 at 72 h: > 98 µM

## C[C@H](NP(=O)(OC[C@H]1O[C@@H](n2ccc(N)nc2=O)[C@@]2(CCO2)[C@@H]1O)Oc1ccc(Cl)cc1)C(=O)OCc1ccccc1 (mixture of isomers)
Hepatitis C virus [1]
  EC50: 2.6 µM
[2]
  CC50 at 72 h: > 98 µM

## CC(C)COC(=O)[C@H](C)NP(=O)(OC[C@H]1O[C@@H](n2ccc(=O)[nH]c2=O)[C@@]2(CCO2)[C@@H]1O)Oc1ccccc1 (mixture of isomers)
Hepatitis C virus [1]
  EC50: 0.23 µM
[2]
  CC50 at 72 h: > 98 µM

## O=C(CNP(=O)(OC[C@H]1O[C@@H](n2ccc(=O)[nH]c2=O)[C@@]2(CCO2)[C@@H]1O)Oc1ccc(Cl)cc1)OCc1ccccc1 (mixture of isomers)
Hepatitis C virus [1]
  EC50: 0.32 µM
[2]
  CC50 at 72 h: > 98 µM

## C[C@H](NP(=O)(OC[C@H]1O[C@@H](n2ccc(=O)[nH]c2=O)[C@@]2(CCO2)[C@@H]1O)Oc1ccc(Cl)cc1)C(=O)OCc1ccccc1 (mixture of isomers)
Hepatitis C virus [1]
  EC50: 1.3 µM
[2]
  CC50 at 72 h: > 98 µM

## C[C@H](NP(=O)(OC[C@H]1O[C@@H](n2ccc(=O)[nH]c2=O)[C@@]2(CCO2)[C@@H]1O)Oc1cccc2ccccc12)C(=O)OCc1ccccc1 (mixture of isomers)
Liver [4]
  Tmax: 6 h
Hepatitis C virus [1]
  EC50: 2 µM
Hepatocyte [5]
  Drug metabolism: 3373 ng/mL
Liver [6]
  Cmax: 754 ng/g
Hepatocyte [7]
  Drug metabolism: 107 ng/mL
Hepatocyte [8]
  Drug metabolism: 293 ng/mL
[2]
  CC50 at 72 h: > 98 µM
Hepatocyte [9]
  Drug metabolism: 1713 ng/mL
Liver [11]
  AUC: 9142 ng·h/mL
Liver [13]
  AUClast: 8427 ng·h/mL

## CC(C)CCOC(=O)[C@H](C)NP(=O)(OC[C@H]1O[C@@H](n2ccc(=O)[nH]c2=O)[C@@]2(CCO2)[C@@H]1O)Oc1ccccc1 (mixture of isomers)
Hepatitis C virus [1]
  EC50: 3.5 µM
[2]
  CC50 at 72 h: > 98 µM

## CC[C@H](NP(=O)(OC[C@H]1O[C@@H](n2ccc(=O)[nH]c2=O)[C@@]2(CCO2)[C@@H]1O)Oc1ccccc1)C(=O)OCc1ccccc1 (mixture of isomers)
Liver [4]
  Tmax: 6 h
Hepatitis C virus [1]
  EC50: 5.7 µM
Hepatocyte [5]
  Drug metabolism: 1480 ng/mL
Liver [6]
  Cmax: 419 ng/g
Hepatocyte [7]
  Drug metabolism: 87 ng/mL
Hepatocyte [8]
  Drug metabolism: 215 ng/mL
[2]
  CC50 at 72 h: > 98 µM
Hepatocyte [9]
  Drug metabolism: 202 ng/mL
Liver [13]
  AUClast: 1108 ng·h/mL

## C[C@H](NP(=O)(OC[C@H]1O[C@@H](n2ccc(=O)[nH]c2=O)[C@@]2(CCO2)[C@@H]1O)Oc1ccccc1)C(=O)OCc1ccccc1 (mixture of isomers)
Liver [4]
  Tmax: 2 h
Hepatitis C virus [1]
  EC50: 5.7 µM
Hepatocyte [5]
  Drug metabolism: 2457 ng/mL
Liver [6]
  Cmax: 775 ng/g
Hepatocyte [7]
  Drug metabolism: 81 ng/mL
Hepatocyte [8]
  Drug metabolism: 112 ng/mL
[2]
  CC50 at 72 h: > 98 µM
Hepatocyte [9]
  Drug metabolism: 304 ng/mL
Liver [13]
  AUClast: 3263 ng·h/mL

## Cc1ccc(C(C)C)c(OP(=O)(N[C@@H](C)C(=O)OCc2ccccc2)OC[C@H]2O[C@@H](n3ccc(=O)[nH]c3=O)[C@@]3(CCO3)[C@@H]2O)c1 (mixture of isomers)
Hepatitis C virus [1]
  EC50: 7.5 µM
[2]
  CC50 at 72 h: 29.6 µM

## CC(C)OC(=O)[C@H](C)NP(=O)(OC[C@H]1O[C@@H](n2ccc(=O)[nH]c2=O)[C@@]2(CCO2)[C@@H]1O)Oc1ccccc1 (mixture of isomers)
Hepatitis C virus [1]
  EC50: 20.9 µM
[2]
  CC50 at 72 h: > 98 µM

## COC(=O)C(C)(C)NP(=O)(OC[C@H]1O[C@@H](n2ccc(=O)[nH]c2=O)[C@@]2(CCO2)[C@@H]1O)Oc1ccccc1 (mixture of isomers)
Hepatitis C virus [1]
  EC50: 37.9 µM
[2]
  CC50 at 72 h: > 98 µM

## O=C(OCc1ccccc1)[C@@H](NP(=O)(OC[C@H]1O[C@@H](n2ccc(=O)[nH]c2=O)[C@@]2(CCO2)[C@@H]1O)Oc1ccccc1)c1ccccc1 (mixture of isomers)
Hepatitis C virus [1]
  EC50: > 87.2 µM
[2]
  CC50 at 72 h: > 92.8 µM

## CC[C@H](NP(=O)(OC[C@H]1O[C@@H](n2ccc(=O)[nH]c2=O)[C@@]2(CCO2)[C@@H]1O)Oc1ccccc1)C(=O)OC(C)C (mixture of isomers)
Hepatitis C virus [1]
  EC50: > 96.4 µM
[2]
  CC50 at 72 h: > 98 µM

## CC(C)OC(=O)[C@H](C)N[P@](=O)(OC[C@H]1O[C@@H](n2ccc(=O)[nH]c2=O)[C@](C)(F)[C@@H]1O)Oc1ccccc1 [SOFOSBUVIR]
Hepatitis C virus [14]
  Ratio: 18.6
Hepatitis C virus [15]
  EC90: 7.8 µM
